Assay results published in ChEMBL document CHEMBL4382261, “Onydecalins, Fungal Polyketides with Anti- Histoplasma and Anti-TRP Activity” (J Nat Prod, 2018).
pIC50: −log10 of the molar value. Values after ≈ are worked out from the molar mass of the structure shown. Active and inactive are the calls of the source. The rule behind the calls is not given here.

Assays:
[1] = test system: Histoplasma capsulatum; experiment: Antifungal activity against Histoplasma capsulatum G217B after 10 to 14 days by microscopic method; assay type: functional
Procedure, shortened: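 G217B yeast-phase cells were grown in brain-heart infusion for 3 days at 37 °C under 5% CO2, then used at 1×10⁴ cells/mL final in RPMI. Twofold dilutions were tested at 64 to 0.125 µg/mL final; itraconazole (16 µg/mL downward) and amphotericin B (16 to 0.008 µg/mL) were diluted similarly. Plates were incubated 10–14 days at 37 °C under 5% CO2, with vehicle controls.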

[2] = molecular target: Transient receptor potential cation channel subfamily M member 8 (Homo sapiens, UniProt Q7Z2W7); experiment: Antagonist activity at human TRPM8 channel expressed in HEK293 cells assessed as inhibition of icilin-induced calcium flux by Fluo-4-AM dye based fluorescence assay; assay type: cell-based
Procedure, shortened: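 Stable human TRPM8 HEK-293 cells, grown in DMEM:F12 with 5% FBS and Geneticin on gelatin-coated plates, were loaded with Fluo-4 AM for 60 min at 37 °C. Compounds were added 30 min before reading in LHC-9 with 1 mM probenecid and 0.75 mM trypan red. Icilin 50 µM was the agonist. Signal was normalized to the maximal agonist response, and IC50 came from 8-point curves with n=2–3.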

[3] = test system: Aspergillus fumigatus; experiment: Antifungal activity against Aspergillus fumigatus Af293 at 0.25 to 64 ug/ml after 48 hrs by microscopic method; assay type: functional, organism-based
Procedure, shortened: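 Af293 spores in RPMI with 0.1% Tween-80 were counted by hemocytometer and used at 1×10⁴ spores/mL final. Twofold compound dilutions in RPMI from DMSO stocks were tested at 64 to 0.125 µg/mL final in 96-well plates at 37 °C for 48 h, alongside DMSO-only and untreated controls.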

[4] = test system: Candida albicans; experiment: Antifungal activity against Candida albicans SC5314 at 0.25 to 64 ug/ml after 48 hrs by microscopic method; assay type: functional, organism-based
Procedure, shortened: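 SC5314 yeast grown overnight in YPD at 30 °C were counted by hemocytometer and used at 1×10⁴ cells/mL final in YPD. Twofold compound dilutions from DMSO stocks were tested at 64 to 0.125 µg/mL final, incubated 48 h at 30 °C, with DMSO-only and untreated controls.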

[5] = molecular target: Transient receptor potential cation channel subfamily V member 4 (Homo sapiens, UniProt Q9HBA0); experiment: Antagonist activity at human TRPV4 channel expressed in HEK293 cells assessed as inhibition of GSK1016790A-induced calcium flux by Fluo-4-AM dye based fluorescence assay; assay type: cell-based
Procedure, shortened: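 HEK-293 cells stably overexpressing human TRPV4 were loaded with Fluo-4 AM for 60 min at 37 °C. Compounds were preincubated 30 min in LHC-9 containing 1 mM probenecid and 0.75 mM trypan red. GSK1016790A 0.03 µM was the agonist. Fluorescence change was normalized to the maximal agonist response, and IC50 came from 8-point curves with n=2–3.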

[6] = molecular target: Transient receptor potential cation channel subfamily V member 1 (Homo sapiens, UniProt Q8NER1); experiment: Antagonist activity at human TRPV1 channel expressed in human BEAS2B cells assessed as inhibition of […] by Fluo-4-AM dye based fluorescence assay; assay type: cell-based
Sequence of Transient receptor potential cation channel subfamily V member 1 (Q8NER1 whole entry): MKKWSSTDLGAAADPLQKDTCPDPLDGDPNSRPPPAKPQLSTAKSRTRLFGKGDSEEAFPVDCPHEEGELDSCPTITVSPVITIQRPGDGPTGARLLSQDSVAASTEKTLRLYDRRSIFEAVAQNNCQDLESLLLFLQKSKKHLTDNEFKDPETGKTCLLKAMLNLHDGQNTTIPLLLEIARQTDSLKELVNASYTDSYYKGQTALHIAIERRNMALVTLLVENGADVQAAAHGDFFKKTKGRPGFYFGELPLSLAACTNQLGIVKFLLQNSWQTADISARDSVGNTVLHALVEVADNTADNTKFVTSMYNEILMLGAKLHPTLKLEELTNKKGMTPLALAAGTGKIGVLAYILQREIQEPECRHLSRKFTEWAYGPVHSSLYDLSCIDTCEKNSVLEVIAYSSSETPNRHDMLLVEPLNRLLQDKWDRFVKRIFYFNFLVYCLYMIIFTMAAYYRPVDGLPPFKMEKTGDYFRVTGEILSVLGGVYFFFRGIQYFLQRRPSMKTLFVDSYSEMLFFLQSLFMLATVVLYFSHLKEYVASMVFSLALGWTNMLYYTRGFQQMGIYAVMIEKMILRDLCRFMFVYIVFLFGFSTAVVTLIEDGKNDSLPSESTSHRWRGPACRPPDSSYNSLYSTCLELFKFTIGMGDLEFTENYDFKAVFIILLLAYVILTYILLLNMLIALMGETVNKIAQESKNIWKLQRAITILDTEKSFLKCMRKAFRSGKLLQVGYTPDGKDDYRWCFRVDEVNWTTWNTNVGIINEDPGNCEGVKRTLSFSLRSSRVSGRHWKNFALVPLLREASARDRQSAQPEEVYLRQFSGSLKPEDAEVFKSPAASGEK

Sequence of Transient receptor potential cation channel subfamily M member 8 (Q7Z2W7 whole entry): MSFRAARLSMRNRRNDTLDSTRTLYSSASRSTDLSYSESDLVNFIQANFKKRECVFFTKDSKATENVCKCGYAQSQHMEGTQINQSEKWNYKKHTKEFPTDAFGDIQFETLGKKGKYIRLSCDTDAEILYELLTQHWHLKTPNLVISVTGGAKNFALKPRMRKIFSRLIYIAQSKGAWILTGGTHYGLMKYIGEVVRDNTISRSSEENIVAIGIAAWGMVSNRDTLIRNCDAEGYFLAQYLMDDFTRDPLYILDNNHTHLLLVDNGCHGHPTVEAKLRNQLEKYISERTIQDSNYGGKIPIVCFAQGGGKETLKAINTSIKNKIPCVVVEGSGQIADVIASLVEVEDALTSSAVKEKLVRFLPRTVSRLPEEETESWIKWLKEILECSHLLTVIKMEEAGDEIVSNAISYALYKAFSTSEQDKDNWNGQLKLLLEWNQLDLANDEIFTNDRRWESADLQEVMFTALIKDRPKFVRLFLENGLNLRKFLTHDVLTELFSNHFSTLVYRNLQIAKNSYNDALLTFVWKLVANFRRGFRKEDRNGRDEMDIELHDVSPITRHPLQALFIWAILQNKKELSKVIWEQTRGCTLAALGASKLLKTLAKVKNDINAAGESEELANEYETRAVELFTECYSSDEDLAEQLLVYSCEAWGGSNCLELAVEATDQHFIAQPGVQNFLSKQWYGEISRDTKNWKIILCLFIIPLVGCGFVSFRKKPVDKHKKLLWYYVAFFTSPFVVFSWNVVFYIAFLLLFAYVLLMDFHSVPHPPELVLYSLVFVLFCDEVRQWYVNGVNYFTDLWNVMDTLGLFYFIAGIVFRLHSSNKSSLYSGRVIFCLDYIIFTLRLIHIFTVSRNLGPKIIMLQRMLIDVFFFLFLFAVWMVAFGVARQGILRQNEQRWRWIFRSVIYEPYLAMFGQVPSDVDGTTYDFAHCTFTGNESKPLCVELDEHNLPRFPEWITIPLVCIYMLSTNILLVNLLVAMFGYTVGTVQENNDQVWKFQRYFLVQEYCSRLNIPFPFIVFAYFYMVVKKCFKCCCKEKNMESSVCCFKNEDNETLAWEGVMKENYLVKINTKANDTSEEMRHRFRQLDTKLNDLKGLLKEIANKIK
Sequence of Transient receptor potential cation channel subfamily V member 4 (Q9HBA0 whole entry): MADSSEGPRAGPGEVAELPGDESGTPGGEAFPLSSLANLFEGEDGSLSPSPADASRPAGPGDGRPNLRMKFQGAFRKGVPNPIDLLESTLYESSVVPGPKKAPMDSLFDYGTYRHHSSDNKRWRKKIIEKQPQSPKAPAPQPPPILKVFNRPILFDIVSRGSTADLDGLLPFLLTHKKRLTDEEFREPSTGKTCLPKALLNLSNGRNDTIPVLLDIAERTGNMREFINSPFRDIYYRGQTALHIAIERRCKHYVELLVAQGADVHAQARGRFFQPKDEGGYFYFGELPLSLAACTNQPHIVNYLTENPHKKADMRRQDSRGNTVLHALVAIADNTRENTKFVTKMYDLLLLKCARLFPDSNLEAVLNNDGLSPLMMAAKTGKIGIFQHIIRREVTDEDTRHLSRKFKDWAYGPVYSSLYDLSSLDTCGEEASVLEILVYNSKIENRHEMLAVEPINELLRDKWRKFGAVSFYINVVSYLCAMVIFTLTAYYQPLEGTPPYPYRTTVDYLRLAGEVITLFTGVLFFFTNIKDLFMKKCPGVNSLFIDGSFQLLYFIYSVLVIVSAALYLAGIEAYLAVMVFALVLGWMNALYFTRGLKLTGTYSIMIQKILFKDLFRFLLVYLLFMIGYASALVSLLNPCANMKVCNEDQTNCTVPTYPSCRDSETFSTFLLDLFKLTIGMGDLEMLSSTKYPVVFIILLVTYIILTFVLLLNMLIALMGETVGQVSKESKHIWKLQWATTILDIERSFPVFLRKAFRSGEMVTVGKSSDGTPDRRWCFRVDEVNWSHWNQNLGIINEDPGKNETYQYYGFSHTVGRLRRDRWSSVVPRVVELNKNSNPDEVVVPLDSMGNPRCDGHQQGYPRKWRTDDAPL

SMILES	MIC [1]	pIC50 [2]	Activity [3]	Activity [4]	pIC50 [5]	pIC50 [6]
C[C@@H]1[C@H](O)[C@@H](C)/C=C/C=C/C=C/C=C/C=C/C=C/C=C/[C@H](O[C@@H]2O[C@H](C)[C@@H](O)[C@H](N)[C@@H]2O)C[C@@H]2O[C@](O)(C[C@@H](O)C[C@@H](O)[C@H](O)CC[C@@H](O)C[C@@H](O)CC(=O)O[C@H]1C)C[C@H](O)[C@H]2C(=O)O [AMPHOTERICIN B]	0.5 µg/mL (≈ 0.541 µM)	–	–	–	–	–
C/C=C(\C)[C@H]1C(C)=C[C@H]2C[C@@H](C)C[C@@H](C(=O)O)[C@@H]2[C@@]1(C)C(=O)CCO	> 64 µg/mL	4.73	inactive	inactive	–	–
C/C=C(\C)[C@H]1C(C)=C[C@H]2C[C@@H](C)C[C@H]3C(=O)/C(=C\NCCO)C(=O)[C@]1(C)[C@H]23	16 µg/mL (≈ 43.1 µM)	4.21	inactive	inactive	–	–
C/C=C(\C)[C@H]1C(C)=C[C@H]2C[C@@H](C)C[C@@H](C(=O)O)[C@@H]2[C@@]1(C)C(=O)c1cccnc1	> 64 µg/mL	–	inactive	inactive	4.34	4.09
CCC(C)n1ncn(-c2ccc(N3CCN(c4ccc(OCC5COC(Cn6cncn6)(c6ccc(Cl)cc6Cl)O5)cc4)CC3)cc2)c1=O (stereo not drawn) [ITRACONAZOLE]	0.001 µg/mL (≈ 0.00142 µM)	–	–	–	–	–
C/C=C(\C)[C@H]1C(C)=C[C@H]2C[C@@H](C)C[C@H]3C(O)=C(C=O)C(=O)[C@]1(C)[C@H]23	2 µg/mL (≈ 6.09 µM)	–	inactive	inactive	–	–
